According to BindingDB's records for doi:10.1021/jm301002f (H. Lee Moffitt Cancer Center and Research Institute, 2012):
Residues, ends and D or L forms follow the SMILES beside them. *: point of attachment. Propyl(2R-PamO,3-PamO) = CCCCCCCCCCCCCCCC(=O)OC[C@H](C*)OC(=O)CCCCCCCCCCCCCCC; X1 = CC(=O)NCCCOCCOCCOCCCNC(=O)COCC(=O)*

What was measured:
[1] = biological target: T1, Toll-like receptor 2 (Homo sapiens, UniProt O60603); test: Displacement of Eu-DTPA from human TLR2 expressed in HEK293 cells after 1 hr
Procedure, shortened: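 Live-cell europium TRF competition binding in HEK-293/hTLR2 (poly-D-lysine plates) or SU.86.86 cells grown 2 days to ~80% confluence. Unlabeled ligand 1 μM to 0.01 nM plus 90 nM Eu-DTPA-labeled tracer, 1 h at 37°C; three washes, enhancement solution 30 min at 37°C, read at 340 nm excitation/615 nm emission with time delay.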

[2] = biological target: T1, Toll-like receptor 2; test: Displacement of Eu-DTPA from human TLR2 expressed in SU.86.86 cells after 1 hr
[3] = biological target: T1, Toll-like receptor 2; test: Agonist activity at human TLR2 expressed in HEK293 cells assessed as induction of NF-kappaB signaling after 24 hrs by luminescence based luciferase reporter gene assay

T1 sequence (O60603 whole entry): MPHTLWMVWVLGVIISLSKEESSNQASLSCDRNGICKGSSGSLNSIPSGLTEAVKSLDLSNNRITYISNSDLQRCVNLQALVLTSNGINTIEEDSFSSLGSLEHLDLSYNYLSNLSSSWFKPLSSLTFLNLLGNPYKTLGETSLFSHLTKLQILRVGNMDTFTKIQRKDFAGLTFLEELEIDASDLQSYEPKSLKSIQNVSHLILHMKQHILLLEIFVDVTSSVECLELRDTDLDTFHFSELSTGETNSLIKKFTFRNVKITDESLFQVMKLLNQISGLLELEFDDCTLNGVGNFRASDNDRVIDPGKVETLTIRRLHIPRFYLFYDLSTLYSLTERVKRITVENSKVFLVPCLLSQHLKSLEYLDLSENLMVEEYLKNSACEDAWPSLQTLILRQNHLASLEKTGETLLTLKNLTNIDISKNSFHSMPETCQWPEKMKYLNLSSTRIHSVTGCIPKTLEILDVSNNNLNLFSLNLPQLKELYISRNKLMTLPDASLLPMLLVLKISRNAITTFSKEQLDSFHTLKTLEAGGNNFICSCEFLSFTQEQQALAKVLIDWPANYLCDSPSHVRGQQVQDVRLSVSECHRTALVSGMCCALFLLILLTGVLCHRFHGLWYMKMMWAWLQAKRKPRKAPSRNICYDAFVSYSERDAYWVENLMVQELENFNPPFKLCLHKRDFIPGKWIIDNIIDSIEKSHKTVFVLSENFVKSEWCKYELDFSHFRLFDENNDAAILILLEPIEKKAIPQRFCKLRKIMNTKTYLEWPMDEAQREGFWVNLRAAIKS

Row | Compound | Ki [1] [nM] | Ki [2] [nM] | EC50 [3] [nM]
1 | CCCCCCCCCCCCCCCC(=O)OCC(CSCC(NC(=O)COCC(=O)NCCCOCCOCCOCCCNC(=O)CCSC1CC(=O)N(CCNC(=O)CCCCC[N+]2=C(/C=C/C=C/C=C3/Cc4cc(S(=O)(=O)O)ccc4N3CC)Cc3cc(S(=O)(=O)[O-])ccc32)C1=O)C(=O)NCC(=O)NC(CO)C(=O)NCCCOCCOCCOCCCNC(=O)COCC(N)=O)OC(=O)CCCCCCCCCCCCCCC (centres undefined) | 11 | 67 | 34
2 | CCCCCCCCCCCCCCCC(=O)OC[C@H](CSC[C@H](NC(=O)COCC(=O)NCCCOCCOCCOCCCNC(C)=O)C(=O)N[C@@H](CO)C(=O)N[C@@H](CCCNC(=N)N)C(=O)N[C@@H](Cc1ccccc1)C(=O)N[C@@H](CC(=O)O)C(=O)N[C@@H](CCC(=O)O)C(=O)N[C@@H](CC(=O)O)C(=O)N[C@@H](CC(=O)O)C(=O)N[C@@H](CC(C)C)C(=O)N[C@@H](CCC(=O)O)C(N)=O)OC(=O)CCCCCCCCCCCCCCC (X1-C(Propyl(2R-PamO,3-PamO))SRFDEDDLE-NH2) |  |  | 25
